Assay results reported in ChEMBL document CHEMBL4177662, “Phosphamide-containing diphenylpyrimidine analogues (PA-DPPYs) as potent focal adhesion kinase (FAK) inhibitors with enhanced activity against pancreatic cancer cell lines” (Bioorg Med Chem, 2017).

Key:
[1] = tested on: ASPC1; assay: Induction of apoptosis in human Aspc-1 cells assessed as early apoptotic cells at 2.5 uM after 72 hrs by Annexin V-FITC/propidium iodide staining-based flow cytometry (reference value: 0%); type: functional
Outline: (§1)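 AsPC-1 cells (3 to 5×10^5 per well) were treated with DMSO solvent control or compound for 72 h in medium with 5% FBS. Cells were then stained with Annexin V-FITC and propidium iodide and analysed by flow cytometry. One representative experiment shown.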

[2] = tested on: ASPC1; assay: Induction of apoptosis in human Aspc-1 cells assessed as necrotic cells at 5 uM after 72 hrs by Annexin V-FITC/propidium iodide staining-based flow cytometry (reference value: 0%); type: functional; outline: as §1
[3] = tested on: ASPC1; assay: Induction of apoptosis in human Aspc-1 cells assessed as viable cells at 5 uM after 72 hrs by Annexin V-FITC/propidium iodide staining-based flow cytometry (reference value: 100%); type: functional; settings: ASPC1, 72 h, read-out: Activity; outline: as §1
[4] = tested on: ASPC1; assay: Induction of apoptosis in human Aspc-1 cells assessed as late apoptotic cells at 10 uM after 72 hrs by Annexin V-FITC/propidium iodide staining-based flow cytometry (reference value: 0%); type: functional; outline: as §1
[5] = tested on: ASPC1; assay: Induction of apoptosis in human Aspc-1 cells assessed as viable cells at 10 uM after 72 hrs by Annexin V-FITC/propidium iodide staining-based flow cytometry (reference value: 100%); type: functional; settings: ASPC1, 72 h, read-out: Activity; outline: as §1
[6] = tested on: ASPC1; assay: Cell cycle arrest in human Aspc-1 cells assessed as accumulation at S phase at 5 uM after 72 hrs by propidium iodide staining-based flow cytometry (reference value: 59.70%); type: functional
[7] = tested on: Epidermal growth factor receptor (Homo sapiens), P00533 [T790M]; assay: Inhibition of recombinant GST-tagged human EGFR cytoplasmic domain (668 to 1210 residues) T790M mutant expressed in baculovirus expression system at 100 nM relative to control
Outline: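 Part of a small kinase-panel profile run by an outsourced biochemical profiling service. The test compound was given at a single concentration of 100 nM, and activity was reported as percent inhibition rate.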

[8] = tested on: ASPC1; assay: Antiproliferative activity against human Aspc-1 cells assessed as cell viability at 8 uM after 24 hrs by MTT assay (reference value: 100%); type: functional; settings: ASPC1, 24 h, read-out: Activity
[9] = tested on: BXPC-3; assay: Antiproliferative activity against human BxPC3 cells assessed as cell viability at 0.5 uM after 72 hrs by MTT assay (reference value: 97%); type: functional; settings: BXPC-3, 72 h, read-out: Activity

Chain of Epidermal growth factor receptor (Homo sapiens), P00533 [T790M] (P00533 whole entry T790M, the tested form may be a part): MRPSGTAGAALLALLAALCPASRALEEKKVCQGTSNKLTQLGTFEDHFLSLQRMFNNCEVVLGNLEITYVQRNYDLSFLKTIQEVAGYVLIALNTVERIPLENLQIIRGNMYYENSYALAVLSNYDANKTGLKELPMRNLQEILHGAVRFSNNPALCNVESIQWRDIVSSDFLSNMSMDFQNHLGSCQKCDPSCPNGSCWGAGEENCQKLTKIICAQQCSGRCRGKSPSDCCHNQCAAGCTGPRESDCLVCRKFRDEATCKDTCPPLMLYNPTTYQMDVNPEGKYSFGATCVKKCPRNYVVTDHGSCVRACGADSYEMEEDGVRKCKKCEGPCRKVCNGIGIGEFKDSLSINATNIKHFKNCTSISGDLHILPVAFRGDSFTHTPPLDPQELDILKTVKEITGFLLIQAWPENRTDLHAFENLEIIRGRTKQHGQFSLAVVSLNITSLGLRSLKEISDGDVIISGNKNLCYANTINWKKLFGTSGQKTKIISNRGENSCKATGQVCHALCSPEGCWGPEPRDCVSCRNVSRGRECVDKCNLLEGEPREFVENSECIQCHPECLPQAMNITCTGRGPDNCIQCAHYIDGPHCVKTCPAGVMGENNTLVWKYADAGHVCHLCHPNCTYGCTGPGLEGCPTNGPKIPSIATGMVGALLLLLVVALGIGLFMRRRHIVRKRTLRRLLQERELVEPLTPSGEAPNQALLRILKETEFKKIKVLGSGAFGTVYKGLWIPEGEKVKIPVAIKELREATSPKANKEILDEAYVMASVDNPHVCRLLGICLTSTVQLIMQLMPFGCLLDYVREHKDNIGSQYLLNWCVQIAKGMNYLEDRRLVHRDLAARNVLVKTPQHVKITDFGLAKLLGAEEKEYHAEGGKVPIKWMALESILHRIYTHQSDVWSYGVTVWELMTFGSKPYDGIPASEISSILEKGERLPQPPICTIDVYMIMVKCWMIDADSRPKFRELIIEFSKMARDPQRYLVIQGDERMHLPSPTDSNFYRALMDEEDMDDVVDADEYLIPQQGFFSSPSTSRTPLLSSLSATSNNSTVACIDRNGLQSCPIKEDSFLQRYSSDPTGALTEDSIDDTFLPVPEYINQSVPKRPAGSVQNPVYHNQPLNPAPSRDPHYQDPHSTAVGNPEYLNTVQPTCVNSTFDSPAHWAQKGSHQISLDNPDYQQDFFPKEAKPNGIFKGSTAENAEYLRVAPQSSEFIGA

Work on `CCOP(=O)(CCCOc1ccc(Nc2ncc([N+](=O)[O-])c(Nc3ccccc3C(=O)NC)n2)cc1)N1CCOCC1` (centres undefined) yielded an Activity [1] of 21%, an Activity [2] of 3.3% and a viability at 5 µM [3] of 40.1%. It also gave an Activity [4] of 75.3%, a viability at 10 µM [5] of 7.7% and an Activity [6] of 37.82%. The inhibition [7] was 45%, the viability at 8 µM [8] was 56.8% and the viability at 0.5 µM [9] was 69.8%.
